Several values for one entry are separate records, joined by “and”; a condition that tells them apart may be missing. Equal entries are not always repeated.

The results in this text go back to publication PMC8006165 (ACS Central Science, 2021).

In data set [1] the target is T1, EcYihV (Escherichia coli, UniProt P32143).
T1 sequence (P32143 1-298): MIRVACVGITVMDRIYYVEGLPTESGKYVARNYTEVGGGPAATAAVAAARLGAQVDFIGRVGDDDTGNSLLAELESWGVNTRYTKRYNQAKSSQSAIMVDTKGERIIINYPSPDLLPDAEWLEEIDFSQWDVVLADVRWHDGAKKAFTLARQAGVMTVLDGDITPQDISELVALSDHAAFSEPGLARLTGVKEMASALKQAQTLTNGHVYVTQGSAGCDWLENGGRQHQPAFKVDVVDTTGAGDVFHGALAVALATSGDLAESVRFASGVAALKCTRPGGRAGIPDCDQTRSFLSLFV
The data set can be described thus: X-ray structure of cocrystal. Type of data set: binding. The settings on record: with Mg; open and closed subunits.

In data set [2] the target is T1, EcYihV. The data set can be described thus: effect of additive on SF phosphorylation, HPLC-MS/MS. Type of data set: biochemical. The settings on record: 1.0 mM ATP, varied SF, pH 7.5, 30 °C, activator.
A further data set deals with T2, SeYihT (Salmonella enterica, UniProt Q9L7R9).
T2 sequence (Q9L7R9 1-292): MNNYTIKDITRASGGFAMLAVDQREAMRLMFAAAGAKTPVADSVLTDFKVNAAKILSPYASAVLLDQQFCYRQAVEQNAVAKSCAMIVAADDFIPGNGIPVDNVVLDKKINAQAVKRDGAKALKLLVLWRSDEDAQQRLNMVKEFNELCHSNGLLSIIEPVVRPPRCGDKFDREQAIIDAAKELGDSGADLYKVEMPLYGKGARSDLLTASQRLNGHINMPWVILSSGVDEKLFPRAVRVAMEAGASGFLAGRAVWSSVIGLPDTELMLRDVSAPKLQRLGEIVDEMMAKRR
The data set can be described thus: X-ray structure, in-crystal cleavage of SFP. Type of data set: binding. The settings on record: covalent Schiff base with Lys193.

For data set [3], the target named is T1, EcYihV. The data set can be described thus: SFP production, HPLC-MS/MS. In kind it is biochemical. The settings on record: substrate inhibition; 1.0 mM ATP; pH 7.5, 5 mM MgCl2, 30 °C; no additive. Summed up:
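Recombinant E. coli YihV (36.6 nM) phosphorylating chemically synthesized sulfofructose (SF) to SFP. […] SFP formation was quantified by HPLC-MS/MS on a ZIC-HILIC column. Rates across SF concentrations were fitted to a substrate inhibition kinetic model.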

Data set [4] concerns the target Salmonella enterica YihS (SQ-SF isomerase), as measured by SEC-MALS (Salmonella enterica) (UniProt Q8ZKT7). The data set can be described thus: SEC-MALS. For orientation: In gel filtration, larger molecules generally elute earlier.
The data set “SEC-MALS” concerns the molecule itself. The data set can be described thus: SEC-MALS.
Substrate in data set [5]: Nc1ncnc2c1ncn2[C@@H]1O[C@H](COP(=O)(O)OP(=O)(O)OP(=O)(O)O)[C@@H](O)[C@H]1O
The data set can be described thus: purified protein. The settings on record: 1.0 mM SF, 25 mM BTP pH 7.5, 25 mM KCl, 5 mM MgCl2, 30 °C.

Substrate in data set [6]: O=C(COP(=O)(O)O)[C@@H](O)[C@H](O)[C@H](O)CS(=O)(=O)O
The data set can be described thus: purified protein. The settings on record: SFP to SLA and DHAP.

For the molecule `Nc1ncnc2c1ncn2[C@@H]1O[C@H](COP(=O)(O)OP(=O)(O)NP(=O)(O)O)[C@@H](O)[C@H]1O` [AMPPNP], the “X-ray structure of cocrystal” value on EcYihV [1] is “AMPPNP resulted in the EcYihV·AMPPNP·Mg complex showing a surface-accessible nucleotide binding site”.

Turning to `C=C(OP(=O)(O)O)C(=O)O` [PEP], the “effect of additive on SF phosphorylation, HPLC-MS/MS” value at EcYihV [2] (10 mM PEP) is “by F6P, FBP, PEP, and citrate (through effects on kcat/KM)”.

Regarding `O=C(CO)COP(=O)(O)O` [DHAP], the “X-ray structure, in-crystal cleavage of SFP” value on SeYihT is given as “a new Schiff base formed with a DHAP molecule could be modeled”.

Regarding `O=S(=O)(O)C[C@H]1OC(O)(CO)[C@@H](O)[C@@H]1O` (some centres unmarked) [SF, 6-deoxy-6-sulfofructose], the “KI” value at EcYihV [3] was 8.5 ± 2.8 mM.

With `O=P(O)(O)OC[C@H]1OC(O)(COP(=O)(O)O)[C@@H](O)[C@@H]1O` (some centres unmarked) [FBP], the “effect of additive on SF phosphorylation, HPLC-MS/MS” value at EcYihV [2] (10 mM FBP) was “by F6P, FBP, PEP, and citrate (through effects on kcat/KM)”.

For orientation: stoichiometry N means the number of molecules, sites or subunits per partner or assembly. In turn, “Salmonella enterica YihS (SQ-SF isomerase), as measured by SEC-MALS (from UniProt Q8ZKT7 2-413) (enzyme)” registered a stoichiometry N in data set [4] of 6.

B1: E. coli YihV (sulfofructose kinase) (enzyme, UniProt P32143 1-298, looked up)
chain: T1 sequence (P32143 1-298)
A word on the Km: it is the substrate concentration at which the rate is half of its maximum. The kcat is the maximal rate divided by the concentration of active sites. For orientation: kcat/Km means the turnover number divided by the Michaelis constant. In the case of B1, in “SEC-MALS”, the “stoichiometry N” value is 2 and 4. Moreover, in the data set “purified protein [5]”, the Km amounted to 1000 ± 200 µM, the kcat came out at 3.1 s⁻¹ and the specificity constant (kcat/Km) turned out to be 3200 M⁻¹ s⁻¹.

B2: E. coli YihT (sulfofructose-1-phosphate aldolase) (enzyme, UniProt P32141 1-292, looked up)
chain: MNKYTINDITRASGGFAMLAVDQREAMRMMFAAAGAPAPVADSVLTDFKVNAAKALSPYASAILVDQQFCYRQVVEQNAIAKSCAMIVAADEFIPGNGIPVDSVVIDRKINPLQIKQDGGKALKLLVLWRSDEDAQQRLDMVKEFNELCHSHGLVSIIEPVVRPPRRGDKFDREQAIIDAAKELGDSGADLYKVEMPLYGKGPQQELLCASQRLNDHINMPWVILSSGVDEKLFPRAVRVAMTAGASGFLAGRAVWASVVGLPDNELMLRDVCAPKLQQLGDIVDEMMAKRR
As to B2, in the data set “SEC-MALS”, the “stoichiometry N” value was 4.

B3: Salmonella enterica YihT (sulfofructose-1-phosphate aldolase) (enzyme, UniProt Q9L7R9 1-292, looked up)
chain: T2 sequence (Q9L7R9 1-292)
As for B3, in “SEC-MALS”, the “stoichiometry N” value was 4. In addition, in the data set “purified protein [6]”, the Km stood at 3570 ± 420 µM and the kcat was found to be 47.7 ± 2.4 s⁻¹.
